From ChEMBL document CHEMBL1142845, “Synthesis, stability, and implications of phosphothioate agonists of sphingosine-1-phosphate receptors” (Bioorg Med Chem Lett, 2005) come the findings set out here.

SMILES strings stand for the structures. “And” between values parts separate entries of the source, which are not always exact repeats. Identical values can stand only once.

The test is described as follows: Effective concentration required for [35S]GTP-gamma-S binding towards Sphingosine 1-phosphate receptor G-protein complex expressed in HEK293T cells. The class given is functional, cell-based, Homo sapiens. To be noted: hek-293t. In a few lines:
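Agonist-stimulated [35S]GTPγS binding was measured on individual S1P receptor–G-protein complexes overexpressed in HEK293T cells. EC50 values were taken from ligand-dependent binding, and efficacy was expressed as a percentage of the S1P maximal effect at each receptor.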
(Binding of GTPγS marks nucleotide exchange on a G protein.)

Regarding `CCCCCCCCc1ccc(CC[C@@H](N)CO)cc1`, the EC50 (commonly the concentration needed to bring the measured effect to its halfway point) was 910 nM and 2800 nM and 8700 nM.
Next, `CCCCCCCCc1ccc(NC(=O)[C@@H](N)[C@@H](C)OP(=O)(O)O)cc1`: 20 nM; `CCCCCCCCc1ccc(NC(=O)[C@@H](N)[C@@H](C)O)cc1`: 1700 nM and 490 nM.
